Calls of active or inactive are those of the source. No cut-off for these calls is given here.
Columns and labels:
[1] = target: T1, 5-hydroxytryptamine receptor 1B (Homo sapiens, UniProt P28222); experiment: Antagonist activity at 5HT1B receptor expressed in CHO cells by [35S]GTPgammaS assay; format: functional, cell-based; set-up: concentration or dose not given beside the values
[2] = target: T1, 5-hydroxytryptamine receptor 1B; experiment: Binding affinity to 5HT1B receptor expressed in CHO cells; format: cell-based
In short: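 Frozen membranes from stably transfected CHO cells expressing 5-HT1B, 10 μg/well. Buffer: 50 mM Tris-HCl, 4 mM MgCl2, 4 mM CaCl2, 1 mM EDTA, pH 7.4. [3H]GR125743 at 0.5 nM final; nonspecific binding defined with 1 μM AZD1134. 11-point dilutions, 10 μM to 170 pM final. 1 h at room temperature, then WGA yttrium silicate SPA beads for 30 min. IC50 and Ki derived with Kenakin correction for ligand depletion.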

[3] = system: in vitro phospholipidosis assay (no protein target); experiment: in vitro; details: human
[4] = target: 5-hydroxytryptamine receptor 2A (Homo sapiens) (UniProt P28223); experiment: Inhibition of human 5HT2A receptor at 10 uM
In short: (§1)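 Radioligand binding assays from an outside panel of 100 targets, single concentration 10 μM, reported as % effect. Receptor species: human for 5-HT1A, 5-HT2A and 5-HT2B; guinea pig for 5-HT4.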

[5] = target: 5-hydroxytryptamine receptor 2B (Homo sapiens) (UniProt P41595); experiment: Inhibition of human 5HT2B receptor at 10 uM; in short: as §1
[6] = target: 5-hydroxytryptamine receptor 4 (Cavia porcellus) (UniProt O70528); experiment: Inhibition of guinea pig 5HT4 receptor at 10 uM; in short: as §1
[7] = system: Cavia porcellus; experiment: Reversal of NXY041-induced hypothermia in sc dosed guinea pig; format: functional, organism-based
[8] = target: T2, 5-hydroxytryptamine receptor 1A (Homo sapiens) (UniProt P08908); experiment: Inhibition of human 5HT1A receptor at 10 uM; in short: as §1
T2 sequence (whole entry): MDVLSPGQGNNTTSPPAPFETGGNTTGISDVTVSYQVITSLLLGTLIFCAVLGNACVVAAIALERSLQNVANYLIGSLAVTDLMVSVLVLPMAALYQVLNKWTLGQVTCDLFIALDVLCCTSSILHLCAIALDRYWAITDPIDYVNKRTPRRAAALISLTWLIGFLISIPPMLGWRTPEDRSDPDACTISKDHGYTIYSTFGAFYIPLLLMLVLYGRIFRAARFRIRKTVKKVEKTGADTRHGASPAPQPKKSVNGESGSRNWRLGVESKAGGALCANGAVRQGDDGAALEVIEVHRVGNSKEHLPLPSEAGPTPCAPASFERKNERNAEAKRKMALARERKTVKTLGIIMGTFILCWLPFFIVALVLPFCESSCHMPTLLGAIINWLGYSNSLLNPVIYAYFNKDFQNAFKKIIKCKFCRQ

T1 sequence (P28222 whole entry): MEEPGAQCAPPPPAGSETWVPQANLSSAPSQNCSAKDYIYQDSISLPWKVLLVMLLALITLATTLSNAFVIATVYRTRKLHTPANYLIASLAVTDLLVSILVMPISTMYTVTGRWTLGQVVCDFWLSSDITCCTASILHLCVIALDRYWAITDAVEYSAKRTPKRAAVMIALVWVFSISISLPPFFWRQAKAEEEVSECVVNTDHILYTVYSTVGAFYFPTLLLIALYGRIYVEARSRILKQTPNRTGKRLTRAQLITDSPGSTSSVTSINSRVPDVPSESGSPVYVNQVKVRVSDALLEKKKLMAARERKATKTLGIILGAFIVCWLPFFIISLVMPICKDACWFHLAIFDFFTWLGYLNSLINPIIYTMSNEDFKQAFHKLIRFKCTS
Sequence of 5-hydroxytryptamine receptor 2B (Homo sapiens) (P41595 whole entry): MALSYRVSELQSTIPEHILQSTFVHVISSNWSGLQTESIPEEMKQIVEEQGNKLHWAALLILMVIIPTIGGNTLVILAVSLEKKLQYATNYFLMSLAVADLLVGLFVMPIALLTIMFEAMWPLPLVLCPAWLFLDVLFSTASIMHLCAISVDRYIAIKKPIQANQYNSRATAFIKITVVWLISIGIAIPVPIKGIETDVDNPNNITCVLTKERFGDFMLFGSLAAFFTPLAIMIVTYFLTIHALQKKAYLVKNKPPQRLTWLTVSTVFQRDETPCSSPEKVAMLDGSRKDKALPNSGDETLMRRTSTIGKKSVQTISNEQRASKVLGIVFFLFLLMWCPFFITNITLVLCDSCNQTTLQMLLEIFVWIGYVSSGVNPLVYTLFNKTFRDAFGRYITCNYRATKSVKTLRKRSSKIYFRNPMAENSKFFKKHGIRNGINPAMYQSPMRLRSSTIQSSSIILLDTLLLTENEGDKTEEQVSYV
Sequence of 5-hydroxytryptamine receptor 4 (Cavia porcellus) (O70528 whole entry): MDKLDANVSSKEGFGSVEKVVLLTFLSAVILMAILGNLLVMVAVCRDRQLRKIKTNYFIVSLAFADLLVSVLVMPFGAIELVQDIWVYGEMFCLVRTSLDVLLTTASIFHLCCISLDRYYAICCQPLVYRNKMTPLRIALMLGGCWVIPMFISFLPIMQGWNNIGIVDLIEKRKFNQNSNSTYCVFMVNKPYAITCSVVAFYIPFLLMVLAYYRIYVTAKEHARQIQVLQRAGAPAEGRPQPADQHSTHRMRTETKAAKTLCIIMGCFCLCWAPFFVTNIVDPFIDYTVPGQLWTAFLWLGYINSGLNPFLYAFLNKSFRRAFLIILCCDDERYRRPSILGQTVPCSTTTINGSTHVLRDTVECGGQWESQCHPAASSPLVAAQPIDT
Sequence of 5-hydroxytryptamine receptor 2A (Homo sapiens) (P28223 whole entry): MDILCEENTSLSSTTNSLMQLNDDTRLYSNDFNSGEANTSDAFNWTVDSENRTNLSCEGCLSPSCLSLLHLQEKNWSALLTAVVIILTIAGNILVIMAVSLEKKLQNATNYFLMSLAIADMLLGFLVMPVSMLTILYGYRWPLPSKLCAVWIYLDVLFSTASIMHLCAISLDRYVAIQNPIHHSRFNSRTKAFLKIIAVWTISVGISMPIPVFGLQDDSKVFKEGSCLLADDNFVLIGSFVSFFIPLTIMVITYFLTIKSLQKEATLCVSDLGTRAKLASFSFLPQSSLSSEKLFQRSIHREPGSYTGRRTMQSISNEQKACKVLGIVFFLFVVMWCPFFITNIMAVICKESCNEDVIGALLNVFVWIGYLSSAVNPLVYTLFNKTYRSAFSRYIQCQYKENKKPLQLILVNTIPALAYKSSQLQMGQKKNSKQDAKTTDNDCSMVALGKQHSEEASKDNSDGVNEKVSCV

Row | SMILES | Activity [1] | Ki [2] | other results
1 | COC1(c2ccc(NC(=O)C3CCc4cc(F)cc(-c5c(C)nn(C)c5C)c4O3)cn2)CCOCC1 (stereo unspecified) | 62% | 0.96 nM | 
2 | Cc1n[nH]c(C)c1-c1ccc(C)c2c(O)cc(C(=O)Nc3ccc(N4CCOCC4)cc3)nc12 |  | 9.3 nM | inhibition at 300 µM [3]: 12%
3 | Cc1n[nH]c(C)c1-c1ccc(C)c2c(=O)cc(C(=O)Nc3ccc(N4CCOCC4)cc3)[nH]c12 | 33% |  | 

More lines, in order of falling Ki [2], values ahead:

Row | Activity [1] | Ki [2] | SMILES | other results
4 | 120% | 12 nM | COc1cc2c(c(N3CCN(C)CC3)c1)O[C@@H](C(=O)Nc1ccc(N3CCOCC3)cc1)CC2 | 
5 | 150% | 1.7 nM | CCC(=O)N1CCN(c2ccc(NC(=O)c3cc(=O)c4cc(F)cc(N5CCN(C)CC5)c4o3)cc2)CC1 | 
6 | 90% | 0.43 nM | COC1(c2ccc(NC(=O)c3cc(=O)c4cc(F)cc(-c5c(C)nn(C)c5C)c4o3)cn2)CCOCC1 | inhibition [4]: -5%; inhibition [5]: 4%; inhibition [6]: 30%; Activity [7]: Active; inhibition [8]: -8%
